# Test results taken from ChEMBL document CHEMBL1687749, “Beijing genotype of Mycobacterium tuberculosis is significantly associated with high-level fluoroquinolone resistance in Vietnam” (2009).
# Tests used:
# Type in all cases: functional
# [1] = system: Mycobacterium tuberculosis; assay: Antimycobacterial activity against mixture of fluoroquinolone-resistant and sensitive Mycobacterium tuberculosis Beijing genotype isolates carrying heteropeaks upon sequencing
# Summary of the method: (§1)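 Ofloxacin MIC was determined on isolates from the first 65 FQ-resistant clinical isolates, screened by the WHO 1% proportion method on Lowenstein-Jensen medium with ofloxacin at 2 μg/ml. Beijing genotype was assigned by spoligotyping.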
# [2] = system: Mycobacterium tuberculosis; assay: Antimycobacterial activity against mixture of fluoroquinolone-resistant and sensitive Mycobacterium tuberculosis Beijing genotype isolates carrying heteropeaks upon sequencing at mutation site and harboring gyrB D500N mutant gene; summary of the method: as §1
# [3] = system: Mycobacterium tuberculosis; assay: Antimycobacterial activity against mixture of fluoroquinolone-resistant and sensitive Mycobacterium tuberculosis Beijing genotype isolates carrying heteropeaks upon sequencing at mutation site and harboring gyrA A90V and D94A mutant genes; summary of the method: as §1
# [4] = system: Mycobacterium tuberculosis; assay: Antimycobacterial activity against mixture of fluoroquinolone-resistant and sensitive Mycobacterium tuberculosis Beijing genotype isolates carrying heteropeaks upon sequencing at mutation site and harboring gyrA A90V and D94G mutant genes; summary of the method: as §1
# [5] = system: Mycobacterium tuberculosis; assay: Antimycobacterial activity against mixture of fluoroquinolone-resistant and sensitive Mycobacterium tuberculosis Beijing genotype isolates carrying heteropeaks upon sequencing at mutation site and harboring gyrA D94G mutant gene; summary of the method: as §1
# [6] = system: Mycobacterium tuberculosis; assay: Antimycobacterial activity against mixture of fluoroquinolone-resistant and sensitive Mycobacterium tuberculosis Beijing genotype isolates carrying heteropeaks upon sequencing at mutation site and harboring gyrA G88A mutant gene; summary of the method: as §1
# [7] = system: Mycobacterium tuberculosis; assay: Antimycobacterial activity against mixture of fluoroquinolone-resistant and sensitive Mycobacterium tuberculosis Beijing genotype isolates carrying heteropeaks upon sequencing at mutation site and harboring gyrA D94A mutant gene; summary of the method: as §1
# [8] = system: Mycobacterium tuberculosis; assay: Antimycobacterial activity against fluoroquinolone-resistant Mycobacterium tuberculosis Beijing genotype isolates without carrying multiple mutation and harboring gyrB A90V and T539P mutant genes
# [9] = system: Mycobacterium tuberculosis; assay: Antimycobacterial activity against fluoroquinolone-resistant Mycobacterium tuberculosis Beijing genotype isolates without carrying multiple mutation and harboring gyrA D94Y mutant gene
# Summary of the method: (§2)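 Ofloxacin MIC was determined on the first 65 FQ-resistant clinical isolates, and 64 regrew on subculture. Resistance was defined by the WHO 1% proportion method on Lowenstein-Jensen medium with ofloxacin at 2 μg/ml. Mutations were assigned by gyrA/gyrB sequencing and Beijing genotype by spoligotyping. The value is the median MIC per mutation, excluding isolates with multiple mutations or sequencing heteropeaks.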
# [10] = system: Mycobacterium tuberculosis; assay: Antimycobacterial activity against fluoroquinolone-resistant Mycobacterium tuberculosis Beijing genotype isolates without carrying multiple mutation and harboring gyrB D500N mutant gene; summary of the method: as §2
# [11] = system: Mycobacterium tuberculosis; assay: Antimycobacterial activity against fluoroquinolone-resistant Mycobacterium tuberculosis Beijing genotype isolates without carrying multiple mutation and harboring gyrA D94N mutant gene; summary of the method: as §2
# [12] = system: Mycobacterium tuberculosis; assay: Antimycobacterial activity against fluoroquinolone-resistant Mycobacterium tuberculosis Beijing genotype isolates without carrying mutation; summary of the method: as §2
# [13] = system: Mycobacterium tuberculosis; assay: Antimycobacterial activity against mixture of fluoroquinolone-resistant and sensitive Mycobacterium tuberculosis Beijing genotype isolates carrying heteropeaks upon sequencing at mutation site and harboring gyrB A90V and D500A mutant genes; summary of the method: as §1
# [14] = system: Mycobacterium tuberculosis; assay: Antimycobacterial activity against mixture of fluoroquinolone-resistant and sensitive Mycobacterium tuberculosis Beijing genotype isolates carrying heteropeaks upon sequencing at mutation site and harboring gyrA D94G and D94A mutant genes; summary of the method: as §1
# [15] = system: Mycobacterium tuberculosis; assay: Antimycobacterial activity against fluoroquinolone-resistant Mycobacterium tuberculosis Beijing genotype isolates without carrying multiple mutation and harboring gyrA A90V mutant gene; summary of the method: as §2
# [16] = system: Mycobacterium tuberculosis; assay: Antimycobacterial activity against fluoroquinolone-resistant Mycobacterium tuberculosis Beijing genotype isolates without carrying multiple mutation and harboring gyrB D540D mutant gene; summary of the method: as §2
# [17] = system: Mycobacterium tuberculosis; assay: Antimycobacterial activity against fluoroquinolone-resistant Mycobacterium tuberculosis Beijing genotype isolates without carrying multiple mutation and harboring gyrA D94A mutant gene; summary of the method: as §2
# [18] = system: Mycobacterium tuberculosis; assay: Antimycobacterial activity against mixture of fluoroquinolone-resistant and sensitive Mycobacterium tuberculosis Beijing genotype isolates carrying heteropeaks upon sequencing at mutation site and harboring gyrA D94N mutant gene; summary of the method: as §1
# [19] = system: Mycobacterium tuberculosis; assay: Antimycobacterial activity against mixture of fluoroquinolone-resistant and sensitive Mycobacterium tuberculosis Beijing genotype isolates carrying heteropeaks upon sequencing at mutation site and harboring gyrB D540D mutant gene; summary of the method: as §1
# [20] = system: Mycobacterium tuberculosis; assay: Antimycobacterial activity against mixture of fluoroquinolone-resistant and sensitive Mycobacterium tuberculosis Beijing genotype isolates carrying heteropeaks upon sequencing at mutation site and harboring gyrA A90V mutant gene; summary of the method: as §1
# [21] = system: Mycobacterium tuberculosis; assay: Antimycobacterial activity against mixture of fluoroquinolone-resistant and sensitive Mycobacterium tuberculosis Beijing genotype isolates carrying heteropeaks upon sequencing at mutation site and harboring gyrB A90V and T539P mutant genes; summary of the method: as §1
# [22] = system: Mycobacterium tuberculosis; assay: Antimycobacterial activity against mixture of fluoroquinolone-resistant and sensitive Mycobacterium tuberculosis Beijing genotype isolates carrying heteropeaks upon sequencing at mutation site and harboring gyrA D94Y mutant gene; summary of the method: as §1
# [23] = system: Mycobacterium tuberculosis; assay: Antimycobacterial activity against fluoroquinolone-resistant Mycobacterium tuberculosis Beijing genotype isolates without carrying multiple mutation and harboring gyrA D94G mutant gene; summary of the method: as §2
structure (smiles),measurement,setting,value
CC1COc2c(N3CCN(C)CC3)c(F)cc3c(=O)c(C(=O)O)cn1c23 (stereo not drawn) [OFLOXACIN],MIC,[1],4 mg/L
same,MIC,[2],4 mg/L
same,MIC,[3],8 mg/L
same,MIC,[4],12 mg/L
same,MIC,[5],12 mg/L
same,MIC,[6],12 mg/L
same,MIC,[7],8 mg/L
same,MIC,[8],>12 mg/L
same,MIC,[9],12 mg/L
same,MIC,[10],>4 mg/L
same,MIC,[11],12 mg/L
same,MIC,[12],4 mg/L
same,MIC,[13],8 mg/L
same,MIC,[14],12 mg/L
same,MIC,[15],8 mg/L
same,MIC,[16],12 mg/L
same,MIC,[17],8 mg/L
same,MIC,[18],12 mg/L
same,MIC,[19],12 mg/L
same,MIC,[20],8 mg/L
same,MIC,[21],>12 mg/L
same,MIC,[22],>12 mg/L
same,MIC,[23],12 mg/L
